Legend:
HepG2 = experiment: Cytotoxicity against human HepG2 cells by MTT assay; assay type: functional, cell-based
A549 [1] = experiment: Cytotoxicity against human A549 cells assessed as inhibition of cell proliferation after 72 hrs by SRB assay; assay type: functional, cell-based; settings: A549, 72 h
In short: (§1)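 SRB assay. Cells were seeded, cultured overnight, then exposed to a gradient of agent concentrations for 72 h. Absorbance was read at 560 nm.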

[2] = Cytotoxicity against human KB/VCR cells assessed as inhibition of cell proliferation after 72 hrs by SRB assay; assay type: functional, cell-based; in short: as §1
[3] = Cytotoxicity against human KB cells assessed as inhibition of cell proliferation after 72 hrs by SRB assay; assay type: functional, cell-based; in short: as §1
KB [4] = experiment: Selectivity index, ratio of IC50 for human KB/VCR cells to IC50 for human KB cells; assay type: functional
A549 [5] = experiment: Selectivity index, ratio of IC50 for human A549 cells to IC50 for human KB cells; assay type: functional
A549 [6] = experiment: Potency index, ratio of IC50 for artemisinin to IC50 for test compound against human A549 cells; assay type: functional
[7] = Potency index, ratio of IC50 for artemisinin to IC50 for test compound against human KB/VCR cells; assay type: functional
KB [8] = experiment: Potency index, ratio of IC50 for artemisinin to IC50 for test compound against human KB cells; assay type: functional
L1210 = experiment: Cytotoxicity against mouse L1210 cells by MTT assay; assay type: functional, cell-based

Compound: CCCCCCCCCCCCCCNC(=O)C[C@H]1O[C@@H]2O[C@@]3(C)CC[C@H]4[C@H](C)CC[C@@H]([C@H]1C)[C@@]24OO3
- IC50 (HepG2): 0.46 µM

Compound: C[C@@H]1CC[C@@H]2[C@]34OO[C@](C)(CC[C@@H]13)O[C@H]4OC(=O)[C@@]21CC(c2ccccc2)=NO1
- IC50 (A549 [1]): > 20 µM
- IC50 [2]: > 20 µM
- IC50 [3]: > 20 µM

Compound: C[C@@H]1CC[C@@H]2[C@]34OO[C@](C)(CC[C@@H]13)O[C@H]4OC(=O)[C@@]21CC(c2ccc(Cl)cc2)=NO1
- IC50 (A549 [1]): > 20 µM
- IC50 [2]: 14 µM
- IC50 [3]: 13.9 µM

Compound: CO[C@H]1O[C@@H]2O[C@@]3(C)CC[C@H]4[C@H](C)CC[C@@H]([C@]15CC(c1c(Cl)cccc1Cl)=NO5)[C@@]24OO3
- IC50 (A549 [1]): 14.4 µM
- IC50 [2]: 5.06 µM
- IC50 [3]: 5.29 µM

Compound: C[C@@H]1CC[C@@H]2[C@]34OO[C@](C)(CC[C@@H]13)O[C@H]4OC(=O)[C@@]21CC(c2c(Cl)cccc2Cl)=NO1
- IC50 (A549 [1]): > 20 µM
- IC50 [2]: > 20 µM
- IC50 [3]: > 20 µM

Compound: CCO[C@@H]1O[C@@H]2O[C@@]3(C)CC[C@H]4[C@H](C)CC[C@@H]([C@]15C[C@@H]1c6ccc(OC)cc6CCN1O5)[C@@]24OO3
- IC50 (A549 [1]): > 20 µM
- IC50 [2]: > 20 µM
- IC50 [3]: > 20 µM

Compound: C[C@@H]1CC[C@@H]2[C@]34OO[C@](C)(CC[C@@H]13)O[C@H]4OC(=O)[C@@]21C[C@H]2c3ccccc3CCN2O1
- IC50 [2]: > 20 µM
- IC50 [3]: > 20 µM

Compound: COc1ccc(C2=NO[C@@]3(C2)C(=O)O[C@@H]2O[C@@]4(C)CC[C@H]5[C@H](C)CC[C@@H]3[C@@]25OO4)cc1OC
- IC50 (A549 [1]): > 20 µM
- IC50 [2]: > 20 µM
- IC50 [3]: > 20 µM

Compound: COc1ccc2c(c1)CCN1O[C@@]3(C[C@H]21)[C@@H](OCCN1CCOCC1)O[C@@H]1O[C@@]2(C)CC[C@H]4[C@H](C)CC[C@@H]3[C@@]14OO2
- IC50 (A549 [1]): > 20 µM
- IC50 [2]: > 20 µM
- IC50 [3]: > 20 µM

Compound: COc1ccc2c(c1)CCN1O[C@@]3(C[C@H]21)[C@@H](OCCN1CCN(C)CC1)O[C@@H]1O[C@@]2(C)CC[C@H]4[C@H](C)CC[C@@H]3[C@@]14OO2
- IC50 (A549 [1]): > 20 µM
- IC50 [2]: 16.9 µM
- IC50 [3]: 17.9 µM

Compound: CO[C@H]1O[C@@H]2O[C@@]3(C)CC[C@H]4[C@H](C)CC[C@@H]([C@]15CC(c1ccc(Cl)cc1)=NO5)[C@@]24OO3
- IC50 [2]: > 20 µM
- IC50 [3]: > 20 µM

Compound: CO[C@@H]1O[C@@H]2O[C@@]3(C)CC[C@H]4[C@H](C)CC[C@@H]([C@]15CC(c1ccc(Cl)cc1)=NO5)[C@@]24OO3
- IC50 [2]: > 20 µM
- IC50 [3]: > 20 µM

Compound: COc1ccc2c(c1)CCN1O[C@@]3(C[C@H]21)[C@H](F)O[C@@H]1O[C@@]2(C)CC[C@H]4[C@H](C)CC[C@@H]3[C@@]14OO2
- IC50 [2]: > 20 µM
- IC50 [3]: > 20 µM

Compound: C[C@@H]1CC[C@@H]2[C@]34OO[C@](C)(CC[C@@H]13)O[C@H]4OC(=O)[C@@]21C[C@@H]2CCCN2O1
- IC50 (A549 [1]): 10.5 µM
- IC50 [2]: 3.35 µM
- IC50 [3]: 2.34 µM

Compound: C[C@@H]1CC[C@@H]2[C@]34OO[C@](C)(CC[C@@H]13)O[C@H]4OC(=O)[C@@]21C[C@@H]2c3ccccc3CCN2O1
- Ratio IC50 (KB [4]): 3
- IC50 (A549 [1]): 9.93 µM
- IC50 [2]: 14 µM
- IC50 [3]: 2.91 µM
- Ratio IC50 (A549 [5]): 3

Compound: COc1ccc2c(c1)CCN1O[C@@]3(C[C@H]21)C(=O)O[C@@H]1O[C@@]2(C)CC[C@H]4[C@H](C)CC[C@@H]3[C@@]14O2
- IC50 [2]: 13.4 µM
- IC50 [3]: 15.4 µM

Compound: CO[C@@H]1O[C@@H]2O[C@@]3(C)CC[C@H]4[C@H](C)CC[C@@H]([C@]15CC(c1c(Cl)cccc1Cl)=NO5)[C@@]24OO3
- IC50 (A549 [1]): > 20 µM
- IC50 [2]: > 20 µM
- IC50 [3]: > 20 µM

Compound: COc1ccc2c(c1)CCN1O[C@@]3(C[C@H]21)C(=O)O[C@@H]1O[C@@]2(C)CC[C@H]4[C@H](C)CC[C@@H]3[C@@]14OO2
- Ratio IC50 (A549 [6]): 4
- IC50 (A549 [1]): 5.01 µM
- Ratio IC50 [7]: 4
- IC50 [2]: 3.16 µM
- IC50 [3]: 1.47 µM
- Ratio IC50 (KB [8]): 4

Compound: COC(=O)c1ccc(C2=NO[C@@]3(C2)C(=O)O[C@@H]2O[C@@]4(C)CC[C@H]5[C@H](C)CC[C@@H]3[C@@]25OO4)cc1
- IC50 [2]: > 20 µM
- IC50 [3]: > 20 µM

Compound: COc1cc2c(cc1OC)[C@H]1C[C@]3(ON1CC2)C(=O)O[C@@H]1O[C@@]2(C)CC[C@H]4[C@H](C)CC[C@@H]3[C@@]14OO2
- IC50 (A549 [1]): 4.69 µM
- IC50 [2]: 2.35 µM
- IC50 [3]: 2.53 µM

Compound: COc1ccc(C2=NO[C@@]3(C2)C(=O)O[C@@H]2O[C@@]4(C)CC[C@H]5[C@H](C)CC[C@@H]3[C@@]25OO4)cc1
- IC50 (A549 [1]): > 20 µM
- IC50 [2]: > 20 µM
- IC50 [3]: > 20 µM

Compound: COc1ccc2c(c1)CCN1O[C@@]3(C[C@H]21)[C@@H](F)O[C@@H]1O[C@@]2(C)CC[C@H]4[C@H](C)CC[C@@H]3[C@@]14OO2
- IC50 [2]: > 20 µM
- IC50 [3]: > 20 µM

Compound: COc1cc(C2=NO[C@@]3(C2)C(=O)O[C@@H]2O[C@@]4(C)CC[C@H]5[C@H](C)CC[C@@H]3[C@@]25OO4)cc(OC)c1OC
- IC50 (A549 [1]): > 20 µM
- IC50 [2]: > 20 µM
- IC50 [3]: > 20 µM

Compound: CC[C@]1(O)C[C@H]2CN(CCc3c([nH]c4ccccc34)[C@@](C(=O)OC)(c3cc4c(cc3OC)N(C=O)[C@H]3[C@@](O)(C(=O)OC)[C@H](OC(C)=O)[C@]5(CC)C=CCN6CC[C@]43[C@@H]65)C2)C1 [VINCRISTINE]
- IC50 (A549 [1]): 0.0368 µM
- IC50 [2]: 0.387 µM
- IC50 [3]: 0.00087 µM

Compound: C[C@H]1[C@@H](O[C@H](C#N)c2ccc(Br)cc2)O[C@@H]2O[C@@]3(C)CC[C@H]4[C@H](C)CC[C@@H]1[C@@]24OO3
- IC50 (L1210): 0.01 µM

Compound: COc1ccc2c(c1)CCN1O[C@@]3(C[C@H]21)[C@@H](OC)O[C@@H]1O[C@@]2(C)CC[C@H]4[C@H](C)CC[C@@H]3[C@@]14OO2
- IC50 (A549 [1]): > 20 µM
- IC50 [2]: > 20 µM
- IC50 [3]: > 20 µM

Compound: COc1ccc2c(c1)CCN1O[C@@]3(C[C@@H]21)C(=O)O[C@@H]1O[C@@]2(C)CC[C@H]4[C@H](C)CC[C@@H]3[C@@]14O2
- IC50 [2]: > 20 µM
- IC50 [3]: > 20 µM

Compound: CCO[C@H]1O[C@@H]2O[C@@]3(C)CC[C@H]4[C@H](C)CC[C@@H]([C@]15C[C@@H]1c6ccc(OC)cc6CCN1O5)[C@@]24OO3
- IC50 (A549 [1]): > 20 µM
- IC50 [2]: > 20 µM
- IC50 [3]: > 20 µM

Compound: C[C@@H]1CC[C@@H]2[C@]34OO[C@](C)(CC[C@@H]13)O[C@H]4OC(=O)[C@@]21C[C@@H]2COCCN2O1
- IC50 [2]: > 20 µM
- IC50 [3]: > 20 µM

Compound: C[C@@H]1CC[C@H]2[C@@H](C)C(=O)O[C@@H]3O[C@@]4(C)CC[C@@H]1[C@]32OO4 [ARTEMISININ]
- IC50 (A549 [1]): > 20 µM
- IC50 [2]: > 20 µM
- IC50 [3]: > 20 µM

Compound: COc1ccc2c(c1)CCN1O[C@@]3(C[C@@H]21)C(=O)O[C@@H]1O[C@@]2(C)CC[C@H]4[C@H](C)CC[C@@H]3[C@@]14OO2
- IC50 [2]: > 20 µM
- IC50 [3]: > 20 µM

Compound: COc1ccc2c(c1)CCN1O[C@@]3(C[C@H]21)[C@H](OC)O[C@@H]1O[C@@]2(C)CC[C@H]4[C@H](C)CC[C@@H]3[C@@]14OO2
- IC50 (A549 [1]): > 20 µM
- IC50 [2]: > 20 µM
- IC50 [3]: > 20 µM

Compound: COc1cc2c(cc1OC)[C@@H]1C[C@]3(ON1CC2)C(=O)O[C@@H]1O[C@@]2(C)CC[C@H]4[C@H](C)CC[C@@H]3[C@@]14OO2
- IC50 (A549 [1]): > 20 µM
- IC50 [2]: > 20 µM
- IC50 [3]: > 20 µM
